Results from ChEMBL document CHEMBL1145047, “Design, synthesis, and evaluation of substituted phenylpropanoic acid derivatives as human peroxisome proliferator activated receptor activators. Discovery of potent and human peroxisome proliferator activated receptor alpha subtype-selective activators” (J Med Chem, 2003).

Assays:
Type in all cases: functional
[1] = system: Rattus norvegicus; assay: In vivo percent reduction on FFA of the rat at 3 mg/kg after 5 days
How it was run: (§1)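 Male Sprague-Dawley rats, 11 weeks old, fed standard chow and water ad libitum. Drug or vehicle suspended in 0.5% w/v arabic gum and given orally once daily at 0.3, 3 or 30 mg/kg; duration is 4 days in the methods and 5 days in the table. Plasma taken in the fed state. TG, FFA and total cholesterol measured enzymatically. HDL obtained by precipitation; LDL+VLDL = total minus HDL cholesterol. Values are mean percent reduction, N = 5 or 6.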

[2] = system: Rattus norvegicus; assay: In vivo percent reduction on FFA of the rat at 30 mg/kg after 5 days; how it was run: as §1
[3] = system: Rattus norvegicus; assay: In vivo percent reduction on LDL+VLDL of the normal rat at 0.3 mg/kg; how it was run: as §1
[4] = system: Rattus norvegicus; assay: In vivo percent reduction on LDL+VLDL of the normal rat at 30 mg/kg; how it was run: as §1
[5] = system: Rattus norvegicus; assay: In vivo percent reduction on LDL+VLDL of the normal rat at 3 mg/kg; how it was run: as §1
[6] = system: Rattus norvegicus; assay: In vivo percent reduction on LDL+VLDL of the rat at 0.3 mg/kg after 5 days; how it was run: as §1
[7] = system: Rattus norvegicus; assay: In vivo percent reduction on LDL+VLDL of the rat at 3 mg/kg after 5 days; how it was run: as §1
[8] = system: Rattus norvegicus; assay: In vivo percent reduction on LDL+VLDL of the rat at 30 mg/kg after 5 days; how it was run: as §1
[9] = system: Rattus norvegicus; assay: In vivo percent reduction on TG of the normal rat at 0.3 mg/kg; how it was run: as §1
[10] = system: Rattus norvegicus; assay: In vivo percent reduction on TG of the normal rat at 3 mg/kg; how it was run: as §1
[11] = system: Rattus norvegicus; assay: In vivo percent reduction on TG of the normal rat at 30 mg/kg; how it was run: as §1
[12] = system: Rattus norvegicus; assay: In vivo percent reduction on TG of the rat at 0.3 mg/kg after 5 days; how it was run: as §1
[13] = system: Rattus norvegicus; assay: In vivo percent reduction on TG of the rat at 3 mg/kg after 5 days; how it was run: as §1
[14] = system: Rattus norvegicus; assay: In vivo percent reduction on TG of the rat at 30 mg/kg after 5 days; how it was run: as §1
[15] = system: Rattus norvegicus; assay: In vivo percent reduction on total cholesterol of the normal rat at 0.3 mg/kg; how it was run: as §1
[16] = system: Rattus norvegicus; assay: In vivo percent reduction on total cholesterol of the normal rat at 30 mg/kg; how it was run: as §1
[17] = system: Rattus norvegicus; assay: In vivo percent reduction on total cholesterol of the normal rat at 3 mg/kg; how it was run: as §1
[18] = system: Rattus norvegicus; assay: In vivo percent reduction on total cholesterol of the rat at 0.3 mg/kg after 5 days; how it was run: as §1
[19] = system: Rattus norvegicus; assay: In vivo percent reduction on total cholesterol of the rat at 3 mg/kg after 5 days; how it was run: as §1
[20] = system: Rattus norvegicus; assay: In vivo percent reduction on total cholesterol of the rat at 30 mg/kg after 5 days; how it was run: as §1
[21] = system: Rattus norvegicus; assay: In vivo percent reduction on FFA of the rat at 0.3 mg/kg after 5 days; how it was run: as §1
[22] = system: Rattus norvegicus; assay: In vivo percent reduction on FFA of the normal rat at 0.3 mg/kg; how it was run: as §1
[23] = system: Rattus norvegicus; assay: In vivo percent reduction on FFA of the normal rat at 30 mg/kg; how it was run: as §1
[24] = system: Rattus norvegicus; assay: In vivo percent reduction on FFA of the normal rat at 3 mg/kg; how it was run: as §1

Question: Which Reduction [1] does the source give for `CC[C@@H](Cc1ccc(OC)c(C(=O)NCc2ccc(C(F)(F)F)cc2)c1)C(=O)O` here?
Answer: Its Reduction is 28%.

Question: And the Reduction [2]?
Answer: The Reduction was 69%.

Question: And the Reduction [3]?
Answer: Its Reduction is 46%.

Question: What about the Reduction [4] of the same molecule?
Answer: The Reduction was 58%.

Question: What about the Reduction [5] of the same molecule?
Answer: Its Reduction is 56%.

Question: What about the Reduction [6] of the same molecule?
Answer: Its Reduction is 29%.

Question: And the Reduction [7]?
Answer: Its Reduction is 58%.

Question: And the Reduction [8]?
Answer: The Reduction was 60%.

Question: What about the Reduction [9] of the same molecule?
Answer: The Reduction was -1%.

Question: What about the Reduction [10] of the same molecule?
Answer: Its Reduction is 26%.

Question: What about the Reduction [11] of the same molecule?
Answer: The Reduction was 33%.

Question: And the Reduction [12]?
Answer: Its Reduction is 15%.

Question: What about the Reduction [13] of the same molecule?
Answer: The Reduction was 25%.

Question: What about the Reduction [14] of the same molecule?
Answer: The Reduction was 56%.

Question: And the Reduction [15]?
Answer: The Reduction was 19%.

Question: What about the Reduction [16] of the same molecule?
Answer: The Reduction was 32%.

Question: And the Reduction [17]?
Answer: Its Reduction is 26%.

Question: And the Reduction [18]?
Answer: Its Reduction is 22%.

Question: And the Reduction [19]?
Answer: The Reduction was 29%.

Question: And the Reduction [20]?
Answer: The Reduction was 35%.

Question: And the Reduction [21]?
Answer: The Reduction was 12%.

Question: What about the Reduction [22] of the same molecule?
Answer: Its Reduction is 11%.

Question: And the Reduction [23]?
Answer: Its Reduction is 72%.

Question: What about the Reduction [24] of the same molecule?
Answer: The Reduction was 27%.
